Drawing on ChEMBL document CHEMBL2062417, “Biotinylated quercetin as an intrinsic photoaffinity proteomics probe for the identification of quercetin target proteins” (Bioorg Med Chem, 2011), this text covers IC50 and Activity for 1 compound.

Active and inactive are the calls of the source. The calls are words filed in the database; no cut-off is given here.

Experiment [1] deals with Calcium/calmodulin-dependent protein kinase type II subunit beta (Homo sapiens, UniProt Q13554). Description: Inhibition of CAMK2 using autocamtide-2 as substrate after 30 mins by PKLight assay.
Calcium/calmodulin-dependent protein kinase type II subunit beta, sequence (Q13554 whole entry): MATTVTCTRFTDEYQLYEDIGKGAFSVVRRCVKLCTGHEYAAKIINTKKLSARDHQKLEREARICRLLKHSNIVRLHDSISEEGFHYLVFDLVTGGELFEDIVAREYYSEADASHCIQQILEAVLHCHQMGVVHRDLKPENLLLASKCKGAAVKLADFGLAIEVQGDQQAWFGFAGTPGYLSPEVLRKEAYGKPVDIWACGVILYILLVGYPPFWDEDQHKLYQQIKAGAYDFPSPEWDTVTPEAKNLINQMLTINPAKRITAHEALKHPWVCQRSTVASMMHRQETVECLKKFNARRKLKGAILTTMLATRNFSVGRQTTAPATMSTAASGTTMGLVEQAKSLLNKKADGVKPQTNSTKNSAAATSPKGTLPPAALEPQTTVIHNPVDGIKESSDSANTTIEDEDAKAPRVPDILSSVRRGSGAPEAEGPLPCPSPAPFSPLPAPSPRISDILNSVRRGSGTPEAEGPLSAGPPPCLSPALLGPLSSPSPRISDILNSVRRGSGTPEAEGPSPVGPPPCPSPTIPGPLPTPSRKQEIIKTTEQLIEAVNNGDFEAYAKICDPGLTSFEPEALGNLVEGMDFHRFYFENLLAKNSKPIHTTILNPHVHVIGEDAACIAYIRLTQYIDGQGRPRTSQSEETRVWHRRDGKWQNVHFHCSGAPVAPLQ
In experiment [2] the target is T1, Splicing factor 3B subunit 3 (Homo sapiens) (UniProt Q15393).
T1 sequence (whole entry): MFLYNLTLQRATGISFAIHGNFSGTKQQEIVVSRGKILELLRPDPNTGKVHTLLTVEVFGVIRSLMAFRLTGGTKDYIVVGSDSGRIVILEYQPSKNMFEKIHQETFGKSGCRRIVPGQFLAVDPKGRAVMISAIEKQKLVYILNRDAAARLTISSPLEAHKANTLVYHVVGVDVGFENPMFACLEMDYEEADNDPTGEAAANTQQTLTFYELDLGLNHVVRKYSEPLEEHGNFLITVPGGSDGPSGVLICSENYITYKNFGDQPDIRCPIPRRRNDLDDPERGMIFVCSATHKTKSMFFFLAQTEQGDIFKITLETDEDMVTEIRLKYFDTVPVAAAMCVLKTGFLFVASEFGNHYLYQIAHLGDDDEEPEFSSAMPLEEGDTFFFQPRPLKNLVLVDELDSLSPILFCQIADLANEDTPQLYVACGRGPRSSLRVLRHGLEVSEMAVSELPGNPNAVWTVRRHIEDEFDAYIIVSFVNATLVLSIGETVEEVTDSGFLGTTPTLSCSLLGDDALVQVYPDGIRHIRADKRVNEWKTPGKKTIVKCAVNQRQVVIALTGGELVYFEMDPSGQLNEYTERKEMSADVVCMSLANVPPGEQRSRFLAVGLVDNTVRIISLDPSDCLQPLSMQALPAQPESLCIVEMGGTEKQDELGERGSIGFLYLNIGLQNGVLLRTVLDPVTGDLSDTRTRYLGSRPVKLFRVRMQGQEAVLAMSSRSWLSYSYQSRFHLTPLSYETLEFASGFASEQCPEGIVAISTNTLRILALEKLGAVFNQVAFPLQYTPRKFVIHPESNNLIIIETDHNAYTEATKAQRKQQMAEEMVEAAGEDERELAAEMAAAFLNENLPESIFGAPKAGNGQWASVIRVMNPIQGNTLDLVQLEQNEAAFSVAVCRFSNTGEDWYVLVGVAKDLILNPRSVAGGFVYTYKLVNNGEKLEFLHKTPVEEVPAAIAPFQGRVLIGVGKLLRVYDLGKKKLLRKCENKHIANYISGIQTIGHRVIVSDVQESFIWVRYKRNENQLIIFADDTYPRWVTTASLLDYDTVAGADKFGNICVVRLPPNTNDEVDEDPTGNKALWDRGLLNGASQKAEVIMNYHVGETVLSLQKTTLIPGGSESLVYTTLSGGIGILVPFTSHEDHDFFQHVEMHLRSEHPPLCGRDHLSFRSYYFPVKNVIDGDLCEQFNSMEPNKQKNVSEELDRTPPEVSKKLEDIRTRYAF
The experiment can be described thus: Binding affinity to SF3B3 in human Jurkat cells at 150 uM followed by UV irradiation for 30 mins with Wood's glass filtered medium pressure mercury arc light after cell lysis measured after denaturing wash by SDS-PAGE based pull down assay. Summed up: (§1)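 Jurkat cells were grown in RPMI with 10% FBS (about 15×10^6 cells) and treated 2 h with 150 μM BioQ in 3% aqueous DMSO. They were heat-shocked at 43 °C for 30 min, recovered 1 h at 37 °C, and UV-irradiated (320–400 nm, peak 365 nm, 30 min, 4 °C) before or after sonication lysis. Streptavidin-agarose capture ran 1 h. Beads were washed ≥3× with lysis buffer or 2% SDS Tris pH 7.4, boiled, run on 12% SDS-PAGE and silver-stained.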

The target of experiment [3] is Heat shock protein HSP 90-alpha (Homo sapiens) (UniProt P07900). The experiment can be described thus: Binding affinity to HSP90AA1 in human Jurkat cells at 150 uM followed by UV irradiation for 30 mins with Wood's glass filtered medium pressure mercury arc light after cell lysis measured after denaturing wash by SDS-PAGE based pull down assay. Summed up:
as §1

Experiment [4] deals with ATP synthase F(1) complex subunit beta, mitochondrial (Homo sapiens) (UniProt P06576). Description: Binding affinity to ATP5B in human Jurkat cells at 150 uM followed by UV irradiation for 30 mins with Wood's glass filtered medium pressure mercury arc light after cell lysis measured after denaturing wash by SDS-PAGE based pull down assay. The method in brief: as §1
ATP synthase F(1) complex subunit beta, mitochondrial (Homo sapiens), sequence (P06576 whole entry, one chain of several): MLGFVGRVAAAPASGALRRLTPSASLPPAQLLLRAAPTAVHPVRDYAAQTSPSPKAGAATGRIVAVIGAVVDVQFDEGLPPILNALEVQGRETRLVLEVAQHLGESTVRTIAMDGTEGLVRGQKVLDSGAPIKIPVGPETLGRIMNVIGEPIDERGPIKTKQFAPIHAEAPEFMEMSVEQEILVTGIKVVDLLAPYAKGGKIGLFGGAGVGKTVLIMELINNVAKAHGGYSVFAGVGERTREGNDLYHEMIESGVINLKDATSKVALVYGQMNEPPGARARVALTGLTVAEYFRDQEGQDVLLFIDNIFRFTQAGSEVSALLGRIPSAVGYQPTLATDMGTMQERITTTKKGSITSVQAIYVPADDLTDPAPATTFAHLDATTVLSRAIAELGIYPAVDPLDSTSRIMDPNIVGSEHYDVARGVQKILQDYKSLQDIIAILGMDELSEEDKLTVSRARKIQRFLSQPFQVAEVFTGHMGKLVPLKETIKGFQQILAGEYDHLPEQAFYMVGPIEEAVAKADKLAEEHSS
The target of experiment [5] is Heat shock-related 70 kDa protein 2 (Homo sapiens) (UniProt P54652). The experiment can be described thus: Binding affinity to HSPA2 in human Jurkat cells at 150 uM followed by UV irradiation for 30 mins with Wood's glass filtered medium pressure mercury arc light prior to cell lysis measured after denaturing wash by LC-MS/MS based pull down assay. The method in brief:
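Silver-stained bands from cells irradiated before lysis were excised, destained, reduced with 10 mM DTT, alkylated with 50 mM iodoacetamide and digested with trypsin overnight. Peptides were extracted in 1% TFA/50% acetonitrile. Nano-C18 LC used a 2–50% acetonitrile gradient with 0.1% formic acid over 50 min at 260 nL/min, followed by MS/MS identification.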

Heat shock-related 70 kDa protein 2 (Homo sapiens), sequence (P54652 whole entry): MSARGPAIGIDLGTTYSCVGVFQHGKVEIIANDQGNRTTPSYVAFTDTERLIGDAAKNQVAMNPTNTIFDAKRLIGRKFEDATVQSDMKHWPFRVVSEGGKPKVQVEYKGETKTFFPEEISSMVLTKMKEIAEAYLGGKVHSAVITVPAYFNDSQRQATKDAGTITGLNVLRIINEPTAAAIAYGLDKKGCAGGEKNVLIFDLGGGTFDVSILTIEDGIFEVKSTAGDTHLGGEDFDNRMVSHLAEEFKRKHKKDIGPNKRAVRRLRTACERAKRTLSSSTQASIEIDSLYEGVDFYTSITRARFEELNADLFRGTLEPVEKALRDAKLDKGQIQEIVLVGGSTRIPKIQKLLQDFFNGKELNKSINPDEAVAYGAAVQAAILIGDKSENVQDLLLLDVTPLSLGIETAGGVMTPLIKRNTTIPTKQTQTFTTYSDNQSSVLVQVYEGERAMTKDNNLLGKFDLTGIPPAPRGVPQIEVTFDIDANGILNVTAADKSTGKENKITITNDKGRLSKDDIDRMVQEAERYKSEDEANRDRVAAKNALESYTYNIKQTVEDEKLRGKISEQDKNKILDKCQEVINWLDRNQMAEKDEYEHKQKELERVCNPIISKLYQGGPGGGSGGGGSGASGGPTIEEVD

As a reminder, the IC50 is the concentration at which inhibition is half-maximal. Take `O=C(CCCC[C@@H]1SC[C@@H]2NC(=O)N[C@@H]21)NCCOCCOCCNC(=O)COc1cc(O)c2c(=O)c(O)c(-c3ccc(O)c(O)c3)oc2c1`: in experiment [1], the half-inhibitory concentration (IC50) came to 25.9 µM. The outcome in experiment [2], in experiment [3], in experiment [4] and in experiment [5] was Active.
